Measured values taken from ChEMBL document CHEMBL1123737, “Synthesis, absolute configuration, and antibacterial activity of 6,7-dihydro-5,8-dimethyl-9-fluoro-1-oxo-1H,5H- benzo[ij]quinolizine-2-carboxylic acid” (1987).
Converted amounts (≈) assume the structure as drawn.

Assays:
[1] = system: Bordetella pertussis; experiment: In vitro antibacterial activity against Bordetella pertussis ATCC 10380; type: functional
Procedure, shortened: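 Agar dilution on Mueller-Hinton agar with drug from 5 mg/mL DMSO stocks, 2-fold diluted through nutrient broth to 12.5–0.006 µg/mL. Inoculum was applied by Steers replicator. MIC was read as the lowest concentration with no visible growth.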

[2] = system: Escherichia coli; experiment: In vitro antibacterial activity against Escherichia coli ATCC 15221; type: functional
Procedure, shortened: (§1)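 Agar dilution MIC. DMSO stocks at 5 mg/mL were serially 2-fold diluted in nutrient broth and mixed into Mueller-Hinton agar, with 5% defibrinated rabbit blood for hemophilic bacteria. Final range was 12.5 to 0.006 µg/mL. Overnight growth was suspended in saline to McFarland 6 (2 × 10^6/mL) and Steers-replicated. Plates were incubated 30 h at 37 °C; MIC was the lowest concentration preventing visible growth.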

[3] = system: Enterobacter cloacae; experiment: In vitro antibacterial activity against Enterobacter cloacae ATCC 23355; type: functional; procedure, shortened: as §1
[4] = system: Haemophilus influenzae; experiment: In vitro antibacterial activity against Haemophilus influenzae ATCC 9333; type: functional; procedure, shortened: as §1
[5] = system: Klebsiella pneumoniae; experiment: In vitro antibacterial activity against Klebsiella pneumoniae ATCC 23357; type: functional; procedure, shortened: as §1
[6] = system: Proteus mirabilis; experiment: In vitro antibacterial activity against Proteus mirabilis-R 119; type: functional; procedure, shortened: as §1
[7] = In vitro antibacterial activity against Pseudomonas cepacia ATCC 25608; type: functional; settings: Burkholderia cepacia; procedure, shortened: as §1
[8] = system: Pseudomonas aeruginosa; experiment: In vitro antibacterial activity against Pseudomonas aeruginosa ATCC 15422; type: functional; procedure, shortened: as §1
[9] = In vitro antibacterial activity against Salmonella typhi-CDC M4694; type: functional, salmonella typhosa
Procedure, shortened: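 Agar dilution MIC: compounds dissolved in DMSO (5 mg/mL stock), 2-fold serial dilutions in nutrient broth, mixed into Mueller-Hinton agar; series 12.5 down to 0.006 μg/mL. Overnight culture suspended in saline to McFarland 6 (2 × 10^6/mL), spotted with Steers replicator. Incubated 37 °C for 30 h; MIC = lowest concentration preventing visible growth.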

[10] = system: Staphylococcus epidermidis; experiment: In vitro antibacterial activity against Staphylococcus epidermidis ATCC 12228; type: functional; procedure, shortened: as §1
[11] = system: Serratia marcescens; experiment: In vitro antibacterial activity against Serratia marcescens ATCC 8100; type: functional; procedure, shortened: as §1
[12] = system: Enterococcus faecalis; experiment: In vitro antibacterial activity against Streptococcus Streptococcus faecalis ATCC 10741; type: functional; procedure, shortened: as §1
[13] = system: Streptococcus pyogenes; experiment: In vitro antibacterial activity against Streptococcus pyogenes ATCC 1961-1; type: functional; procedure, shortened: as §1
[14] = system: Staphylococcus aureus; experiment: In vitro antibacterial activity against Staphylococcus aureus ATCC 6538-P; type: functional; procedure, shortened: as §1
[15] = system: Enterococcus faecalis; experiment: In vitro antibacterial activity against Streptococcus faecalis ATCC 10741; type: functional; procedure, shortened: as §1

SMILES	MIC [1] [µg/mL]	MIC [2] [µg/mL]	MIC [3] [µg/mL]	MIC [4] [µg/mL]	MIC [5] [µg/mL]	MIC [6] [µg/mL]	MIC [7] [µg/mL]	MIC [8] [µg/mL]	MIC [9] [µg/mL]	MIC [10] [µg/mL]	MIC [11] [µg/mL]	MIC [12] [µg/mL]	MIC [13] [µg/mL]	MIC [14] [µg/mL]	MIC [15] [µg/mL]
Cc1c(F)cc2c(=O)c(C(=O)O)cn3c2c1CCC3	0.8 (≈ 3.06 µM)	0.8 (≈ 3.06 µM)	0.4 (≈ 1.53 µM)	0.1 (≈ 0.383 µM)	0.8 (≈ 3.06 µM)	1.6 (≈ 6.12 µM)	6.2 (≈ 23.7 µM)	12.5 (≈ 47.8 µM)	0.4 (≈ 1.53 µM)	1.6 (≈ 6.12 µM)	0.8 (≈ 3.06 µM)	12.5 (≈ 47.8 µM)	12.5 (≈ 47.8 µM)	0.8 (≈ 3.06 µM)	–
Cc1c(F)cc2c(=O)c(C(=O)O)cn3c2c1CC[C@@H]3C	0.012 (≈ 0.0436 µM)	0.1 (≈ 0.363 µM)	0.1 (≈ 0.363 µM)	0.006 (≈ 0.0218 µM)	0.1 (≈ 0.363 µM)	0.4 (≈ 1.45 µM)	0.8 (≈ 2.91 µM)	3.1 (≈ 11.3 µM)	0.05 (≈ 0.182 µM)	0.05 (≈ 0.182 µM)	0.2 (≈ 0.727 µM)	0.8 (≈ 2.91 µM)	1.6 (≈ 5.81 µM)	0.025 (≈ 0.0908 µM)	–
Cc1c(F)cc2c(=O)c(C(=O)O)cn3c2c1CC[C@H]3C	1.6 (≈ 5.81 µM)	6.2 (≈ 22.5 µM)	3.1 (≈ 11.3 µM)	0.4 (≈ 1.45 µM)	6.2 (≈ 22.5 µM)	12.5 (≈ 45.4 µM)	12.5 (≈ 45.4 µM)	12.5 (≈ 45.4 µM)	3.1 (≈ 11.3 µM)	6.2 (≈ 22.5 µM)	3.1 (≈ 11.3 µM)	12.5 (≈ 45.4 µM)	12.5 (≈ 45.4 µM)	3.1 (≈ 11.3 µM)	–
Cc1c(F)cc2c(=O)c(C(=O)O)cn3c2c1CCC3C (racemic) [IBAFLOXACIN]	0.025 (≈ 0.0908 µM)	0.2 (≈ 0.727 µM)	0.2 (≈ 0.727 µM)	0.006 (≈ 0.0218 µM)	0.2 (≈ 0.727 µM)	0.8 (≈ 2.91 µM)	0.8 (≈ 2.91 µM)	6.2 (≈ 22.5 µM)	0.1 (≈ 0.363 µM)	0.1 (≈ 0.363 µM)	0.4 (≈ 1.45 µM)	–	0.8 (≈ 2.91 µM)	0.05 (≈ 0.182 µM)	0.8 (≈ 2.91 µM)
